In ChEMBL document CHEMBL1795311, “Synthesis, antiproliferative activity, and mechanism of action of a series of 2-{[(2E)-3-phenylprop-2-enoyl]amino}benzamides” (Eur J Med Chem, 2011):

Key:
[1] = test system: IGROV-1; assay: Growth inhibition of human IGROV1 cells after 48 hrs by SRB assay; assay type: functional; conditions: IGROV-1, 48 h
Procedure, shortened: (§1)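 NCI DTP panel cells grown in RPMI 1640 with 5% FBS and 2 mM L-glutamine, preincubated 24 h, then given five concentrations (10-fold or ½-log dilutions from DMSO stock) for 48 h at 37 °C. Cells fixed with TCA, stained with SRB, absorbance read at 515 nm, with time-zero plates as reference.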

[2] = test system: HCC 2998; assay: Growth inhibition of human HCC2998 cells after 48 hrs by SRB assay; assay type: functional; conditions: HCC 2998, 48 h; procedure, shortened: as §1
[3] = test system: 786-0; assay: Growth inhibition of human 786-0 cells after 48 hrs by SRB assay; assay type: functional; conditions: 786-0, 48 h; procedure, shortened: as §1
[4] = test system: SNB-19; assay: Growth inhibition of human SNB19 cells after 48 hrs by SRB assay; assay type: functional; conditions: SNB-19, 48 h
Procedure, shortened: (§2)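 Run by the NCI Developmental Therapeutics Program: cells in RPMI 1640 with 5% FBS and 2 mM L-glutamine, plated at 5000–40,000 cells/well and grown 24 h before dosing. Drug (DMSO stock) given at five concentrations for 48 h at 37 °C, 5% CO2. Adherent cells fixed with cold TCA, stained with 0.4% SRB and read at 515 nm. GI50, TGI and LC50 taken from the time-zero, control and treated absorbances.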

[5] = test system: HCT-15; assay: Growth inhibition of human HCT15 cells after 48 hrs by SRB assay; assay type: functional; conditions: HCT-15, 48 h; procedure, shortened: as §1
[6] = test system: A549; assay: Growth inhibition of human A549 cells after 48 hrs by SRB assay; assay type: functional; conditions: A549, 48 h; procedure, shortened: as §1
[7] = test system: UACC-62; assay: Growth inhibition of human UACC62 cells after 48 hrs by SRB assay; assay type: functional; conditions: UACC-62, 48 h; procedure, shortened: as §2
[8] = test system: SW-620; assay: Growth inhibition of human SW620 cells after 48 hrs by SRB assay; assay type: functional; conditions: SW-620, 48 h; procedure, shortened: as §2
[9] = test system: SK-OV-3; assay: Growth inhibition of human SKOV3 cells after 48 hrs by SRB assay; assay type: functional; conditions: SK-OV-3, 48 h; procedure, shortened: as §2
[10] = test system: K562; assay: Antiproliferative activity against human K562 cells at 10 uM after 48 hrs by trypan blue assay; assay type: functional; conditions: K562, 48 h, read-out: GI
[11] = test system: UACC-257; assay: Growth inhibition of human UACC257 cells after 48 hrs by SRB assay; assay type: functional; conditions: UACC-257, 48 h; procedure, shortened: as §2
[12] = Growth inhibition of human Hs 578T cells after 48 hrs by SRB assay; assay type: functional; procedure, shortened: as §1
[13] = test system: SK-MEL-5; assay: Growth inhibition of human SK-MEL-5 cells after 48 hrs by SRB assay; assay type: functional; conditions: SK-MEL-5, 48 h; procedure, shortened: as §2
[14] = test system: SF-295; assay: Growth inhibition of human SF295 cells after 48 hrs by SRB assay; assay type: functional; conditions: SF-295, 48 h; procedure, shortened: as §1
[15] = test system: CAKI-1; assay: Growth inhibition of human Caki1 cells after 48 hrs by SRB assay; assay type: functional; conditions: CAKI-1, 48 h; procedure, shortened: as §1
[16] = test system: K562; assay: Growth inhibition of human K562 cells after 48 hrs by trypan blue assay; assay type: functional, cell-based; conditions: K562, 48 h
[17] = test system: SF-539; assay: Growth inhibition of human SF539 cells after 48 hrs by SRB assay; assay type: functional; conditions: SF-539, 48 h; procedure, shortened: as §1
[18] = test system: SNB-75; assay: Growth inhibition of human SNB75 cells after 48 hrs by SRB assay; assay type: functional; conditions: SNB-75, 48 h; procedure, shortened: as §2
[19] = test system: HL-60; assay: Growth inhibition of human HL60 cells after 48 hrs by SRB assay; assay type: functional; conditions: HL-60, 48 h; procedure, shortened: as §1
[20] = test system: HCT-116; assay: Growth inhibition of human HCT116 cells after 48 hrs by SRB assay; assay type: functional; conditions: HCT-116, 48 h; procedure, shortened: as §1
[21] = test system: MOLT-4; assay: Growth inhibition of human MOLT4 cells after 48 hrs by SRB assay; assay type: functional; conditions: MOLT-4, 48 h; procedure, shortened: as §1
[22] = test system: UO-31; assay: Growth inhibition of human UO31 cells after 48 hrs by SRB assay; assay type: functional; conditions: UO-31, 48 h; procedure, shortened: as §2
[23] = test system: PC-3; assay: Growth inhibition of human PC3 cells after 48 hrs by SRB assay; assay type: functional; conditions: PC-3, 48 h; procedure, shortened: as §1
[24] = test system: DU-145; assay: Growth inhibition of human DU145 cells after 48 hrs by SRB assay; assay type: functional; conditions: DU-145, 48 h; procedure, shortened: as §1
[25] = test system: A498; assay: Growth inhibition of human A498 cells after 48 hrs by SRB assay; assay type: functional; conditions: A498, 48 h; procedure, shortened: as §1
[26] = test system: OVCAR-5; assay: Growth inhibition of human OVCAR5 cells after 48 hrs by SRB assay; assay type: functional; conditions: OVCAR-5, 48 h; procedure, shortened: as §1
[27] = test system: COLO 205; assay: Growth inhibition of human COLO205 cells after 48 hrs by SRB assay; assay type: functional; conditions: COLO 205, 48 h; procedure, shortened: as §1
[28] = test system: NCI-H522; assay: Growth inhibition of human NCI-H522 cells after 48 hrs by SRB assay; assay type: functional; conditions: NCI-H522, 48 h; procedure, shortened: as §1
[29] = test system: NCI-H226; assay: Growth inhibition of human NCI-H226 cells after 48 hrs by SRB assay; assay type: functional; conditions: NCI-H226, 48 h; procedure, shortened: as §1
[30] = test system: K562; assay: Growth inhibition of human K562 cells after 48 hrs by SRB assay; assay type: functional; conditions: K562, 48 h; procedure, shortened: as §1
[31] = test system: NCI-H23; assay: Growth inhibition of human NCI-H23 cells after 48 hrs by SRB assay; assay type: functional; conditions: NCI-H23, 48 h; procedure, shortened: as §1
[32] = test system: NCI-H460; assay: Growth inhibition of human NCI-H460 cells after 48 hrs by SRB assay; assay type: functional; conditions: NCI-H460, 48 h; procedure, shortened: as §1
[33] = test system: MCF7; assay: Growth inhibition of human MCF7 cells after 48 hrs by SRB assay; assay type: functional; conditions: MCF7, 48 h; procedure, shortened: as §1
[34] = test system: NCI/ADR-RES; assay: Growth inhibition of human NCI/ADR-RES cells after 48 hrs by SRB assay; assay type: functional; procedure, shortened: as §1
[35] = test system: OVCAR-3; assay: Growth inhibition of human OVCAR3 cells after 48 hrs by SRB assay; assay type: functional; conditions: OVCAR-3, 48 h; procedure, shortened: as §1
[36] = test system: MDA-MB-468; assay: Growth inhibition of human MDA-MB-468 cells after 48 hrs by SRB assay; assay type: functional; conditions: MDA-MB-468, 48 h; procedure, shortened: as §1
[37] = test system: SK-MEL-28; assay: Growth inhibition of human SK-MEL-28 cells after 48 hrs by SRB assay; assay type: functional; conditions: SK-MEL-28, 48 h; procedure, shortened: as §2
[38] = test system: LOX IMVI; assay: Growth inhibition of human LOXIMVI cells after 48 hrs by SRB assay; assay type: functional; procedure, shortened: as §1
[39] = test system: SF-268; assay: Growth inhibition of human SF268 cells after 48 hrs by SRB assay; assay type: functional; conditions: SF-268, 48 h; procedure, shortened: as §1
[40] = test system: OVCAR-4; assay: Growth inhibition of human OVCAR4 cells after 48 hrs by SRB assay; assay type: functional; conditions: OVCAR-4, 48 h; procedure, shortened: as §1
[41] = test system: TK-10; assay: Growth inhibition of human TK10 cells after 48 hrs by SRB assay; assay type: functional; conditions: TK-10, 48 h; procedure, shortened: as §2
[42] = test system: OVCAR-8; assay: Growth inhibition of human OVCAR8 cells after 48 hrs by SRB assay; assay type: functional; conditions: OVCAR-8, 48 h; procedure, shortened: as §1
[43] = test system: M14; assay: Growth inhibition of human M14 cells after 48 hrs by SRB assay; assay type: functional; conditions: M14, 48 h; procedure, shortened: as §1
[44] = test system: T47D; assay: Growth inhibition of human T47D cells after 48 hrs by SRB assay; assay type: functional; procedure, shortened: as §2
[45] = test system: EKVX; assay: Growth inhibition of human EKVX cells after 48 hrs by SRB assay; assay type: functional; procedure, shortened: as §1
[46] = test system: U-251; assay: Growth inhibition of human U251 cells after 48 hrs by SRB assay; assay type: functional; conditions: U-251, 48 h; procedure, shortened: as §2
[47] = test system: HT-29; assay: Growth inhibition of human HT-29 cells after 48 hrs by SRB assay; assay type: functional; conditions: HT-29, 48 h; procedure, shortened: as §1
[48] = test system: CCRF-CEM; assay: Growth inhibition of human CCRF-CEM cells after 48 hrs by SRB assay; assay type: functional; procedure, shortened: as §1
[49] = test system: KM12; assay: Growth inhibition of human KM12 cells after 48 hrs by SRB assay; assay type: functional; conditions: KM12, 48 h; procedure, shortened: as §1
[50] = test system: SN12C; assay: Growth inhibition of human SN12C cells after 48 hrs by SRB assay; assay type: functional; procedure, shortened: as §2
[51] = test system: MDA-MB-435; assay: Growth inhibition of human MDA-MB-435 cells after 48 hrs by SRB assay; assay type: functional; conditions: MDA-MB-435, 48 h; procedure, shortened: as §1
[52] = test system: BT-549; assay: Growth inhibition of human BT549 cells after 48 hrs by SRB assay; assay type: functional; conditions: BT-549, 48 h; procedure, shortened: as §1
[53] = test system: Malme-3M; assay: Growth inhibition of human MALME-3M cells after 48 hrs by SRB assay; assay type: functional; procedure, shortened: as §1
[54] = test system: ACHN; assay: Growth inhibition of human ACHN cells after 48 hrs by SRB assay; assay type: functional; procedure, shortened: as §1
[55] = test system: HOP-92; assay: Growth inhibition of human HOP92 cells after 48 hrs by SRB assay; assay type: functional; conditions: HOP-92, 48 h; procedure, shortened: as §1
[56] = test system: SK-MEL-2; assay: Growth inhibition of human SK-MEL-2 cells after 48 hrs by SRB assay; assay type: functional; conditions: SK-MEL-2, 48 h; procedure, shortened: as §2
[57] = test system: HOP-62; assay: Growth inhibition of human HOP62 cells after 48 hrs by SRB assay; assay type: functional; conditions: HOP-62, 48 h; procedure, shortened: as §1
[58] = test system: MDA-MB-231; assay: Growth inhibition of human MDA-MB-231 cells after 48 hrs by SRB assay; assay type: functional; conditions: MDA-MB-231, 48 h; procedure, shortened: as §1

Cc1ccc(NC(=O)/C=C/c2ccccc2)c(C(N)=O)c1
GI50 [1]: 4.37 µM
GI50 [2]: 6.45 µM
GI50 [3]: 4 µM
GI50 [4]: 5.69 µM
GI50 [5]: 3.77 µM
GI50 [6]: 5.81 µM
GI50 [7]: 3.77 µM
GI50 [8]: 3.3 µM
GI50 [9]: 2.79 µM
inhibition of growth at 10 µM [10]: 65.4%
GI50 [11]: 17 µM
GI50 [12]: 1.94 µM
GI50 [13]: 1.01 µM
GI50 [14]: 3.14 µM
GI50 [15]: 8.92 µM
IC50 [16]: 5.5 µM
GI50 [17]: 2.05 µM
GI50 [18]: 3.18 µM
GI50 [19]: 1.77 µM
GI50 [20]: 3.2 µM
GI50 [21]: 3.56 µM
GI50 [22]: 9.62 µM
GI50 [23]: 3.97 µM
GI50 [24]: 3.66 µM
GI50 [25]: 5.56 µM
GI50 [26]: 8.2 µM
GI50 [27]: 1.84 µM
GI50 [28]: 2.83 µM
GI50 [29]: 7.28 µM
GI50 [30]: 1.11 µM
GI50 [31]: 3.38 µM
GI50 [32]: 3.59 µM
GI50 [33]: 3.48 µM
GI50 [34]: 2.79 µM
GI50 [35]: 2.18 µM
GI50 [36]: 3.12 µM
GI50 [37]: 5.24 µM
GI50 [38]: 7.65 µM
GI50 [39]: 10.9 µM
GI50 [40]: 11.4 µM
GI50 [41]: 25.8 µM
GI50 [42]: 7.49 µM
GI50 [43]: 2.35 µM
GI50 [44]: 4.2 µM
GI50 [45]: 5.18 µM
GI50 [46]: 4.13 µM
GI50 [47]: 2.31 µM
GI50 [48]: 2.36 µM
GI50 [49]: 2.94 µM
GI50 [50]: 9.63 µM
GI50 [51]: 0.66 µM
GI50 [52]: 4.88 µM
GI50 [53]: 7.59 µM
GI50 [54]: 13.5 µM
GI50 [55]: 11.4 µM
GI50 [56]: 4.75 µM
GI50 [57]: 7.74 µM
GI50 [58]: 7.26 µM
